Measurements taken from publication PMC6606825 (Journal of Ginseng Research, 2018).
Marks after values point to notes of the source that are not given here.

Assay: Pharmacokinetics of CK and its metabolite 20
Format: in vivo, healthy Chinese volunteers
Outline: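 Healthy adults given one oral tablet dose fasting (overnight, or 10 h in a crossover food-effect arm); 30 subjects from the 100/200/400 mg groups were pooled with 24 from 200 mg fasting periods. Plasma was stored at −70°C, extracted with MTBE plus internal standards and assayed by LC-MS/MS. Cmax was observed and AUClast calculated by linear trapezoid, each divided by dose. The metabolite/parent ratio was also calculated. Genotyping used Sequenom MassARRAY, and log-transformed values were compared by one-way ANOVA.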

[1] = ABCG2 rs3114018 AA (first line), mean (SD)
[2] = ABCG2 rs3114018 AA (third line), mean (SD)

CK Cmax/D (ABCG2 rs2725248 CC, mean (SD)): 4.46 (1.08)
CK AUClast/D [1]: 25.71 (14.88)
CK Cmax/D [1]: 3.40 (1.60)
CK AUClast/D [2]: 26.43 (22.97)
CK Cmax/D [2]: 3.36 (2.54)
CK AUClast/D (ABCG2 rs3114018 CA, mean (SD)): 30.74 (15.11)
CK Cmax/D (ABCG2 rs3114018 CA, mean (SD)): 4.02 (2.12)
CK AUClast/D (ABCG2 rs6857600 CC, mean (SD)): 29.60 (19.18)
CK Cmax/D (ABCG2 rs6857600 CC, mean (SD)): 3.72 (2.28)
CK AUClast/D (ABCG2 rs6857600 TC, mean (SD)): 26.00 (7.52)
CK Cmax/D (ABCG2 rs6857600 TC, mean (SD)): 3.79 (1.18)
CK AUClast/D (ABCG2 rs6857600 TT, mean (SD)): 16.47 (5.68)
CK Cmax/D (ABCG2 rs6857600 TT, mean (SD)): 2.37 (0.75)
CK AUClast/D (ABCG2 rs12505410 GG, mean (SD)): 36.50 (20.67)
CK Cmax/D (ABCG2 rs12505410 GG, mean (SD)): 3.96 (1.91)
CK AUClast/D (ABCG2 rs12505410 GT, mean (SD)): 33.35 (21.92)
CK Cmax/D (ABCG2 rs12505410 GT, mean (SD)): 4.39 (2.76)
CK AUClast/D (ABCG2 rs12505410 TT, mean (SD)): 22.29 (7.69)
CK Cmax/D (ABCG2 rs12505410 TT, mean (SD)): 3.00 (1.05)
CK AUClast/D (ABCG2 rs17731799 GG, mean (SD)): 25.71 (14.88)
CK Cmax/D (ABCG2 rs17731799 GG, mean (SD)): 3.40 (1.60)
CK AUClast/D (ABCG2 rs17731799 GT, mean (SD)): 32.10 (14.45)
CK Cmax/D (ABCG2 rs17731799 GT, mean (SD)): 4.13 (1.88)
CK AUClast/D (ABCG2 rs17731799 TT, mean (SD)): 26.40 (21.35)
CK Cmax/D (ABCG2 rs17731799 TT, mean (SD)): 3.47 (2.62)
CK AUClast/D (CFTR rs213950 AG, mean (SD)): 26.46 (20.44)
CK Cmax/D (CFTR rs213950 AG, mean (SD)): 3.36 (2.54)
CK AUClast/D (CFTR rs213950 GG, mean (SD)): 31.13 (15.12)
CK Cmax/D (CFTR rs213950 GG, mean (SD)): 4.14 (1.85)
CK AUClast/D (CFTR rs213968 CC, mean (SD)): 30.36 (14.71)
CK Cmax/D (CFTR rs213968 CC, mean (SD)): 4.14 (1.90)
CK AUClast/D (CFTR rs213968 CT, mean (SD)): 27.70 (20.72)
CK Cmax/D (CFTR rs213968 CT, mean (SD)): 3.43 (2.53)
CK AUClast/D (CFTR rs213968 TT, mean (SD)): 28.15 (14.72)
CK Cmax/D (CFTR rs213968 TT, mean (SD)): 3.81 (1.64)
CK AUClast/D (CFTR rs213976 GG, mean (SD)): 27.63 (17.53)
CK Cmax/D (CFTR rs213976 GG, mean (SD)): 3.62 (1.91)
CK AUClast/D (CFTR rs213976 GT, mean (SD)): 28.13 (20.65)
CK Cmax/D (CFTR rs213976 GT, mean (SD)): 3.63 (2.58)
CK AUClast/D (CFTR rs213976 TT, mean (SD)): 29.55 (14.70)
CK Cmax/D (CFTR rs213976 TT, mean (SD)): 3.89 (1.85)
CK AUClast/D (CFTR rs1042077 GG, mean (SD)): 28.15 (14.72)
CK Cmax/D (CFTR rs1042077 GG, mean (SD)): 3.81 (1.64)
CK AUClast/D (CFTR rs1042077 GT, mean (SD)): 27.96 (21.11)
CK Cmax/D (CFTR rs1042077 GT, mean (SD)): 3.46 (2.58)
CK AUClast/D (CFTR rs1042077 TT, mean (SD)): 30.54 (15.14)
CK Cmax/D (CFTR rs1042077 TT, mean (SD)): 4.12 (1.95)
CK AUClast/D (CFTR rs2106155 AA, mean (SD)): 25.97 (16.89)
CK Cmax/D (CFTR rs2106155 AA, mean (SD)): 3.41 (1.86)
CK AUClast/D (CFTR rs2106155 CA, mean (SD)): 31.04 (21.72)
CK Cmax/D (CFTR rs2106155 CA, mean (SD)): 4.02 (2.69)
CK AUClast/D (CFTR rs2106155 CC, mean (SD)): 29.28 (14.69)
CK Cmax/D (CFTR rs2106155 CC, mean (SD)): 3.86 (1.85)
CK AUClast/D (CFTR rs2237726 CC, mean (SD)): 29.76 (14.41)
CK Cmax/D (CFTR rs2237726 CC, mean (SD)): 3.89 (1.81)
CK AUClast/D (CFTR rs2237726 CT, mean (SD)): 26.16 (19.95)
CK Cmax/D (CFTR rs2237726 CT, mean (SD)): 3.35 (2.25)
CK AUClast/D (CFTR rs2237726 TT, mean (SD)): 32.16 (19.24)
CK Cmax/D (CFTR rs2237726 TT, mean (SD)): 3.98 (2.20)
CK AUClast/D (CFTR rs4148711 AA, mean (SD)): 28.15 (14.72)
CK Cmax/D (CFTR rs4148711 AA, mean (SD)): 3.81 (1.64)
CK AUClast/D (CFTR rs4148711 AT, mean (SD)): 27.70 (20.72)
CK Cmax/D (CFTR rs4148711 AT, mean (SD)): 3.43 (2.53)
CK AUClast/D (CFTR rs4148711 TT, mean (SD)): 29.34 (14.49)
CK Cmax/D (CFTR rs4148711 TT, mean (SD)): 3.89 (1.63)
CK AUClast/D (NR1I2 rs1464602 AA, mean (SD)): 28.65 (21.81)
CK Cmax/D (NR1I2 rs1464602 AA, mean (SD)): 3.54 (2.35)
CK AUClast/D (NR1I2 rs1464602 AG, mean (SD)): 33.46 (13.69)
CK Cmax/D (NR1I2 rs1464602 AG, mean (SD)): 4.62 (2.09)
CK AUClast/D (NR1I2 rs1464602 GG, mean (SD)): 20.43 (9.71)
CK Cmax/D (NR1I2 rs1464602 GG, mean (SD)): 2.65 (1.27)
CK AUClast/D (NR1I2 rs1523127 AA, mean (SD)): 29.24 (18.87)
CK Cmax/D (NR1I2 rs1523127 AA, mean (SD)): 3.82 (2.36)
CK AUClast/D (NR1I2 rs1523127 CA, mean (SD)): 27.08 (14.85)
CK Cmax/D (NR1I2 rs1523127 CA, mean (SD)): 3.53 (1.71)
CK AUClast/D (NR1I2 rs1523127 CC, n = 1): 28.50 (−) ^2)
CK Cmax/D (NR1I2 rs1523127 CC, n = 1): 3.49 (−) ^2)
CK AUClast/D (NR1I2 rs2276707 CC, mean (SD)): 25.30 (13.16)
CK Cmax/D (NR1I2 rs2276707 CC, mean (SD)): 3.46 (1.86)
CK AUClast/D (NR1I2 rs2276707 CT, mean (SD)): 30.38 (20.00)
CK Cmax/D (NR1I2 rs2276707 CT, mean (SD)): 3.88 (2.41)
CK AUClast/D (NR1I2 rs2276707 TT, mean (SD)): 28.36 (15.79)
CK Cmax/D (NR1I2 rs2276707 TT, mean (SD)): 3.71 (1.90)
CK AUClast/D (NR1I2 rs2472682 AA, mean (SD)): 21.56 (9.07)
CK Cmax/D (NR1I2 rs2472682 AA, mean (SD)): 2.87 (1.20)
CK AUClast/D (NR1I2 rs2472682 CA, mean (SD)): 34.34 (20.92)
CK Cmax/D (NR1I2 rs2472682 CA, mean (SD)): 4.45 (2.60)
CK AUClast/D (NR1I2 rs2472682 CC, mean (SD)): 24.44 (13.14)
CK Cmax/D (NR1I2 rs2472682 CC, mean (SD)): 3.17 (1.39)
CK AUClast/D (NR1I2 rs6785049 AA, mean (SD)): 22.20 (13.19)
CK Cmax/D (NR1I2 rs6785049 AA, mean (SD)): 2.88 (1.46)
CK AUClast/D (NR1I2 rs6785049 AG, mean (SD)): 32.86 (19.88)
CK Cmax/D (NR1I2 rs6785049 AG, mean (SD)): 4.27 (2.46)
CK AUClast/D (NR1I2 rs6785049 GG, mean (SD)): 24.29 (12.99)
CK Cmax/D (NR1I2 rs6785049 GG, mean (SD)): 3.22 (1.69)
CK AUClast/D (NR1I2 rs7643645 AA, mean (SD)): 26.64 (13.51)
CK Cmax/D (NR1I2 rs7643645 AA, mean (SD)): 3.76 (2.21)
CK AUClast/D (NR1I2 rs7643645 AG, mean (SD)): 27.63 (13.83)
CK Cmax/D (NR1I2 rs7643645 AG, mean (SD)): 3.41 (1.51)
CK AUClast/D (NR1I2 rs7643645 GG, mean (SD)): 39.83 (34.46)
CK Cmax/D (NR1I2 rs7643645 GG, mean (SD)): 5.06 (3.69)
SMILES: CC(C)=CCC[C@](C)(O[C@@H]1O[C@H](CO)[C@@H](O)[C@H](O)[C@H]1O)[C@H]1CC[C@]2(C)[C@@H]1[C@H](O)C[C@@H]1[C@@]3(C)CC[C@H](O)C(C)(C)[C@@H]3CC[C@]12C [Ginsenoside compound K, 20-O-beta-D-glucopyranosyl-20(S)-protopanaxadiol]
